KDM4C inh – KDM4C (human) demethylase inhibition; Q9H3R0; GST-KDM4C 2-372, H3K9me3 peptide, LANCE TR-FRET; inhibition, % at 12.5 µM; hit rate 0.15% among 96,000;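 active means mean replicate inhibition above about 25%, with at least 55% of replicates also reaching it, limit read from the data, passing the limit was not always enough; inconclusive means only one of those two conditions met; inactive means neither condition met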
Target sequence (Q9H3R0 2-372 limits assumed): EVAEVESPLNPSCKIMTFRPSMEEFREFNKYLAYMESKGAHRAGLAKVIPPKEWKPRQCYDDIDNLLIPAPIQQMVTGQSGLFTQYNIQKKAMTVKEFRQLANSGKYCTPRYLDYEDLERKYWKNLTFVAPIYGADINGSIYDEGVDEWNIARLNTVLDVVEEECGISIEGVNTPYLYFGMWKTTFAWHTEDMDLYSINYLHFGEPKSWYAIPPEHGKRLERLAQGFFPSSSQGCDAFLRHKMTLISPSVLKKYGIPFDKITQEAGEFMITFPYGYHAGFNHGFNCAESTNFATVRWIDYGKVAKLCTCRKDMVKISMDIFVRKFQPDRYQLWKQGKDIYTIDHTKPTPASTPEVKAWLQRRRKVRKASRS
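Material: GST-tagged GASC-1 (JMJD2C) catalytic fragment, aa 2-372. Input: enzyme final amount 10 nM. Medium: HEPES buffer, pH 7.5, plus ascorbate. Reagent: H3K9me3 peptide substrate, Fe(II), 2-oxoglutarate. Doses: single dose. Times: reaction 30 min RT, detection step 1 h RT. Measured by: LANCE TR-FRET. Evaluation: Fall in 671/618 emission ratio as inhibition.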
T cruzi growth – blocks T. cruzi growth in NIH3T3 culture | T. cruzi beta-gal in NIH3T3, GalScreen luminescence, 90 h | hit rate 5.9% among 77,000 | inhibition, % at 8.34 µM;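 active means mean inhibition above about 93%, with at least 55% of replicates each passing it, limit read from the data, passing the limit was not always enough; inconclusive means only one of those two conditions holds; inactive means neither condition holds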
Pf Dd2 inh – inhibitors of Plasmodium falciparum Dd2 growth | AID 1159554 | P. falciparum Dd2 growth, SYBR Green, 72 h; active compounds read low | hit rate 2.3% among 94,000 | activity change, % at 10 µM; in the data active means activity change below about -80%; inconclusive means no clear call, values can overlap the other calls
IDH1 R132H inh – blocks human IDH1 R132H reductase activity. diaphorase/resazurin fluorescence, 60 min. AID 624101. hit rate 0.18% among 70,000. inhibition, % at 10 µM; in the data active means inhibition above about 34%; inconclusive means no clear call, values can overlap the other calls; inactive means below about 11%
Numbers stand for hits; i = inactive; ? = inconclusive; nt = not tested or not shown. Most compounds without a hit are left out; they make up all but 5.9% or so of the library.

SMILES | KDM4C inh | T cruzi growth | Pf Dd2 inh | IDH1 R132H inh
C[C@@H]1CN([C@H](C)CO)C(=O)c2cc(NC(=O)Nc3ccc(C(F)(F)F)cc3)ccc2O[C@H]1CN(C)C(=O)Nc1cccc2ccccc12 | i | i | -94.9 | i
C[C@H](CO)N1C[C@H](C)[C@H](CN(C)Cc2ccc(Oc3ccccc3)cc2)Oc2ccc(NC(=O)Nc3ccc(C(F)(F)F)cc3)cc2C1=O | i | i | -88 | nt
CC(NS(=O)(=O)c1ccc(F)cc1)C(=O)Nc1ccc(C(N)=O)cc1 (configuration not stated) | nt | nt | nt | i
C[C@H]1CCCCO[C@H](CN(C)C(=O)Nc2cccc3ccccc23)[C@@H](C)CN([C@@H](C)CO)C(=O)c2cc(NC(=O)C3CCCCC3)ccc2O1 | i | i | -86 | i
CCCC#Cc1ccc2c(c1)O[C@@H](CN(C)C(=O)C1CCC1)[C@H](C)CN([C@@H](C)CO)S2(=O)=O | i | i | i | nt
COc1ccc2c3c([nH]c2c1)[C@H](CO)N(Cc1cc(F)ccc1F)CC31CCN(C(=O)CN(C)C)CC1 | i | nt | -80.7 | nt
C[C@@H]1CN([C@@H](C)CO)C(=O)c2cccc(NC(=O)c3cnccn3)c2O[C@@H]1CN(C)Cc1ccc(-c2ccccc2)cc1 | i | i | -87 | nt
CC(=O)c1c(C)oc(NC(=O)Cn2cnc3ccccc3c2=O)c1C#N | nt | nt | nt | i
C[C@H]1CN([C@@H](C)CO)C(=O)c2c(c3ccccc3n2C)-c2ccccc2CO[C@@H]1CN(C)Cc1ccc(Cl)c(Cl)c1 | i | nt | -87.7 | nt
Cc1sc2c(c1C)-c1nc(SCC(=O)C(C)(C)C)ncc1S(=O)(=O)N2C | nt | nt | nt | i
COc1ccc2c3c([nH]c2c1)[C@@H](CO)N(Cc1nccs1)CC31CCN(Cc2ccncc2)CC1 | i | nt | i | nt
C[C@H](CO)N1C[C@H](C)[C@@H](CN(C)S(=O)(=O)c2ccc(Cl)cc2)Oc2ccc(NC(=O)CCCCCC(=O)Nc3ccccc3N)cc2C1=O | i | nt | -86 | i
Cc1sc2nc(SCCC(=O)NC3CCCCC3)[nH]c(=O)c2c1C | nt | nt | nt | i
Cc1cc(NS(=O)(=O)c2ccc(Nc3nc(-c4ccc(O)cc4)cs3)cc2)no1 | nt | nt | nt | 60
O=C(NCCCn1ccnc1)c1cc(-c2ccccn2)nc2ccc(Br)cc12 | nt | nt | nt | i
C[C@H]1CN([C@@H](C)CO)C(=O)c2c(c3ccccc3n2C)-c2ccccc2CO[C@H]1CN(C)C(=O)Nc1cccc(Cl)c1Cl | i | nt | -90.9 | nt
CC(=O)N(C)C[C@@H]1Oc2cc(Br)ccc2S(=O)(=O)N([C@@H](C)CO)C[C@@H]1C | 41.6 | i | i | i
C[C@H]1CN([C@@H](C)CO)S(=O)(=O)c2ccc(C#Cc3cccnc3)cc2O[C@@H]1CN(C)C | i | i | i | i
C[C@@H]1CN([C@@H](C)CO)C(=O)c2cc(C#Cc3ccccc3)cnc2O[C@H]1CN(C)C(=O)CCN1CCCCC1 | i | i | -88 | i
CN(C)C(=O)c1ccc(-c2ccc3c(c2)[C@@H]2[C@@H](CCN2C(=O)C2CCCC2)[C@H](CO)N3C)cc1 | i | nt | i | nt
NC(=O)c1ccc(NCc2cccnc2)c([N+](=O)[O-])c1 | nt | nt | nt | i
COC(=O)COc1cc(Cl)c(C2NC(=S)NC(c3ccccc3)=C2C(C)=O)cc1OC (configuration not stated) | nt | nt | nt | i
Cc1ccccc1S(=O)(=O)N(C)C[C@H]1OCc2ccccc2-c2ccccc2C(=O)N([C@H](C)CO)C[C@H]1C | i | i | -85.6 | i
CC(C)NC(=O)Nc1cccc2c1O[C@H](CN(C)Cc1ccc(-c3ccccc3)cc1)[C@H](C)CN([C@@H](C)CO)C2=O | i | i | -85 | nt
COc1cccc(C#Cc2ccc([C@H]3[C@H](C#N)N(C(=O)C4CCCC4)[C@H]3CO)cc2)c1 | i | nt | i | nt
SMILES | KDM4C inh | T cruzi growth | Pf Dd2 inh | IDH1 R132H inh
O=C(CSc1nc2ccccc2c(=O)[nH]1)Nc1ccc(F)cc1F | nt | nt | nt | i
C[C@H](CO)N1C[C@H](C)[C@H](CN(C)Cc2ccc(C(=O)Nc3ccccc3N)cc2)Oc2ccc(NC(=O)C3CCCCC3)cc2CC1=O | i | i | -84 | i
CS(=O)(=O)N(CC(=O)Nc1cccc(C(F)(F)F)c1)c1cc(Cl)c(Cl)cc1Cl | nt | nt | nt | i
C[C@H](CO)N1C[C@H](C)[C@H](CN(C)C(=O)c2cccnc2)Oc2cc(C#CC3CC3)ccc2S1(=O)=O | i | i | i | i
CCCC#Cc1ccc([C@H]2[C@H](C#N)N(C(=O)C3CCC3)[C@H]2CO)cc1 | i | i | i | nt
CC1(C)COC(CCC/C=N/NC(=O)c2ccccc2O)OC1 | nt | nt | nt | i
CC(C)CC#Cc1ccc2c(c1)O[C@H](CN(C)C(=O)C1CC1)[C@H](C)CN([C@@H](C)CO)S2(=O)=O | i | i | i | nt
C[C@H]1CN([C@@H](C)CO)S(=O)(=O)c2ccc(C#CCC3CCCC3)cc2O[C@H]1CN(C)C | nt | i | i | i
CCOC(=O)c1cc(NC(=O)CN2C(=O)COc3ccc(Cl)cc32)ccc1Cl | nt | nt | nt | i
Cc1ccccc1-c1ccccc1[C@H]1[C@@H](C#N)N(C(=O)c2ccccc2)[C@@H]1CO | nt | nt | -93 | nt
COc1ccc(S(=O)(=O)N(C)C[C@@H]2Oc3ccc(NS(=O)(=O)c4ccc(Cl)cc4)cc3CC(=O)N([C@@H](C)CO)C[C@@H]2C)cc1 | i | i | -82.5 | i
O=C(CCCCCC(=O)Nc1ccccc1O)N/N=C\c1cc(O)ccc1O | nt | nt | nt | 50
CC(C)(C)S(=O)N1Cc2cc(C(=O)NCc3ccc4c(c3)OCO4)nc(-c3cccc(-c4cc5ccccc5o4)c3)c2[C@H]1CCO (some centres not stated) | i | nt | -93.3 | nt
C[C@@H]1CN([C@H](C)CO)C(=O)c2cccc(NC(=O)CCCCCC(=O)Nc3ccccc3N)c2O[C@@H]1CN(C)S(=O)(=O)c1ccc(Cl)cc1 | i | i | -88 | i
C[C@H]1CCCCO[C@H](CN(C)C(=O)Nc2ccc(C(F)(F)F)cc2)[C@@H](C)CN([C@@H](C)CO)C(=O)c2cc(NC(=O)c3ccccc3)ccc2O1 | i | i | -87 | nt
O=C(N/N=C/c1ccc(Oc2ccccc2)cc1)c1ccccc1O | nt | nt | nt | i
CS(=O)(=O)N(CC(=O)Nc1ccc2ccccc2c1)c1ccc(Cl)cc1Cl | nt | nt | nt | i
CC(C)(C)c1ccc(C(=O)Nc2cccc(NC(=O)COc3ccccc3Cl)c2)cc1 | nt | nt | nt | i
OC[C@@H]1[C@@H](c2ccc(-c3ccccc3)cc2)[C@H]2CN(CCC(F)(F)F)CCCCN12 | i | i | i | nt
